Assay [1] has as its system HT-29. Kind of assay: Anti-necroptotic activity in human HT-29 cells assessed as inhibition of TNFalpha/SM-164/Z-VAD-fmk (TSZ)-induced necroptosis by measuring increase in cell viability at 10 uM measured after 12 hrs in presence of RIPK1/3 inhibitor TAK632 by celltiter-glo luminescent cell viability assay. The assay is classed as functional, cell-based. Put shortly:
(§1)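 HT-29 cells exposed to test agent combined with a second necroptosis inhibitor, then stimulated with TSZ for 12 h to assess synergy. Viability read by CellTiter-Glo luminescence.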
For orientation: Cellular ATP, detected with luciferase, serves as a proxy for viable cell number.

Assay [2] has as its system Mus musculus. The experiment in a line: Protection against TNFalpha-induced C57BL/6J mouse model of systemic inflammatory response syndrome assessed as reduction in IL6 level at 20 mg/kg, ig administered via gavage 2 hrs prior to TNFalpha stimulation and measured after 6 hrs by ELISA. The assay is classed as functional, organism-based. The settings on record: time 8.0 hrs. Put shortly: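 Female C57BL/6J mice, 6–8 weeks, fasted overnight, n=11 per group. Agent suspended in 0.5% CMC-Na, given by oral gavage 2 h before i.v. mTNF-α (250 µg/kg in PBS). z-VAD-fmk i.p. 200 µg 15 min before and 75 µg 1 h after. Serum IL-1β and IL-6 measured by ELISA at 6 h.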

In assay [3] the test system is HT-29. Kind of assay: Protection against TNFalpha/cycloheximide (TC)-induced apoptosis in human HT-29 cells assessed as increase in cell viability at 0.25 to 5 uM measured after 24 hrs by celltiter-glo luminescent cell viability assay. The class given is functional, cell-based. The settings on record: dose 0.25-5 µM. An outline of the steps:
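HT-29 cells treated with agent across concentrations, then TNF-α and cycloheximide (TC) for 24 h. CellTiter-Glo luminescent viability, mean ± S.D. from three independent experiments.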

Assay [4] has as its system HT-29. Kind of assay: Anti-necroptotic activity in human HT-29 cells assessed as inhibition of TNFalpha/SM-164/Z-VAD-fmk (TSZ)-induced necroptosis by measuring increase in cell viability at 10 uM measured after 12 hrs in presence of RIPK1 inhibitor Nec-1 by celltiter-glo luminescent cell viability assay. The class given is functional, cell-based. An outline of the steps:
as §1

The subject of assay [5] is HT-29. The experiment in a line: Anti-necroptotic activity in human HT-29 cells assessed as inhibition of TNFalpha/cycloheximide/Z-VAD-fmk (TCZ)-induced necroptosis by measuring increase in cell viability measured after 16 hrs by celltiter-glo luminescent cell viability assay. The class given is functional, cell-based.
Assay [6] concerns the target Heat shock protein HSP90 (Homo sapiens) (UniProt P07900+P08238). The experiment in a line: Inhibition of HSP90 in TNFalpha/SM-164/Z-VAD-fmk (TSZ)-induced human HT-29 cells assessed as reduction in RIPK3 expression at 10 uM preincubated for 30 mins followed by TSZ stimulation and measured after 2 to 6 hrs by Western blot analysis. The assay is classed as cell-based. To be noted: time 2-6.5 hrs. Put shortly:
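HT-29 cells pretreated 30 min with agent (10 μM), then TSZ for the indicated times. Lysed in RIPA with protease and phosphatase inhibitors, BCA quantified. 30 μg protein run on SDS-PAGE and blotted to PVDF. Blocked in 5% BSA, primary antibodies 1:1000 overnight at 4 °C, secondary 1:8000 for 1 h at room temperature.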

Assay [7] relates to Mus musculus. The experiment in a line: Protection against TNFalpha-induced C57BL/6J mouse model of systemic inflammatory response syndrome assessed as survival at 20 mg/kg, ig administered via gavage 2 hrs prior to TNFalpha stimulation and measured after 10 to 60 mins relative to control. The assay is classed as functional. The settings on record: po, time 2-3 hrs. An outline of the steps:
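Female C57BL/6 J mice, 6–8 weeks, fasted overnight, n=11 per group. Compound suspended in 0.5% CMC-Na, by oral gavage 2 h before mTNF-α 250 µg/kg i.v.; z-VAD-fmk 200 µg i.p. 15 min before and 75 µg 1 h after TNF. Survival and body temperature monitored.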

Data on 1 compound can be found in ChEMBL document CHEMBL4732104, “Discovery of bardoxolone derivatives as novel orally active necroptosis inhibitors” (Eur J Med Chem, 2021).

Activity calls are given as the source filed them. The calls are words filed in the database; no cut-off is given here.

With `CC1(C)CC[C@]2(C(=O)n3cnc(-c4cccnc4)c3)CC[C@]3(C)[C@H](C(=O)C=C4[C@@]5(C)C=C(C#N)C(=O)C(C)(C)[C@@H]5CC[C@]43C)[C@@H]2C1`, the inhibition entry (with HT-29 [1]; with HT-29 [4]; in assay [6]) was “Active” each time. The result in the assay on Mus musculus [2] and in the assay on HT-29 [3] was Active. For the same compound, the inhibition entry in the assay on HT-29 [5] is “Dose-dependent effect”. Also, in the assay with Mus musculus [7], the survival at 20 mg/kg came to 100%.
